Data on 1 molecule can be found in ChEMBL document CHEMBL4765239, “Discovery of a Novel Highly Selective Histamine H4 Receptor Antagonist for the Treatment of Atopic Dermatitis” (J Med Chem, 2018).

The term AUC denotes concentration integrated over time. A word on the IC50: it is the midpoint of a concentration-inhibition curve. Usually Cmax stands for the peak of the concentration-time curve. The inhibition in vivo is the percentage by which the read-out fell short of the control. Usually Tmax stands for the time from dosing to the highest level.

Data set [1] deals with Mus musculus. Kind of data set: Anti-pruritus activity in ICR mouse with histamine-induced itching assessed as reduction of scratching bouts at 10 mg/kg, po administered 30 mins prior to histamine challenge and measured upto 20 mins. The format is functional. To be noted: time 50 min. The arrangement: scale not given: the % may be the effect or the level left. Put shortly: (§1)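 Female ICR mice (n=8-10 per group), back skin clipped 24 h before. Oral dose in 20% hydroxypropyl-β-cyclodextrin given 30 min before intradermal pruritogen in saline: histamine 300 nmol, substance P 100 nmol or C48/80 100 µg. Scratching bouts counted from video for 20 min after injection. Mean ± S.E.M., Student's t-test.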

Data set [2] in a line: AUC (all) in ICR mouse at 2 mg/kg, po measured upto 24 hrs by LC-MS/MS analysis. The arrangement: route oral, dose 2 mg/kg, time <=24. It is filed as ADME, organism-based. To be noted: in vivo. The procedure, abridged:
(§2)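 Female ICR mice, n=3 per group, given test compound orally. Blood sampled at 0.5, 1, 2, 4, 7 and 24 h post dose; plasma levels quantified by LC-MS/MS. Parameters from non-compartmental analysis.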

Data set [3] deals with T1, Histamine H4 receptor (Mus musculus, UniProt Q91ZY2).
T1 sequence (Q91ZY2 whole entry): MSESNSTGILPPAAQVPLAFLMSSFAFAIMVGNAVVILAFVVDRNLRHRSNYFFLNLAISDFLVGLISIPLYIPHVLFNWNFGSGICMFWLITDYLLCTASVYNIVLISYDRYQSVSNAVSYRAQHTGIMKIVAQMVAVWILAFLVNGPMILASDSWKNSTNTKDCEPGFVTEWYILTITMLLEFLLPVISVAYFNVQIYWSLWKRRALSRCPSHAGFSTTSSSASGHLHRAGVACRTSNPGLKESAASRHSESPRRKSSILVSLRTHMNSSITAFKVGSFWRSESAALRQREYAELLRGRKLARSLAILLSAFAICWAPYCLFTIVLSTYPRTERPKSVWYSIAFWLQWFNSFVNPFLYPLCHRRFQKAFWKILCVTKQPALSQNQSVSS
Kind of data set: Displacement of [3H]-histamine from recombinant mouse histamine H4 receptor expressed in CHO-K1 cell membranes measured after 30 mins by microbeta scintillation counting method. The arrangement: species or system Cell membrane. The procedure, abridged: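 Competitive binding on CHO-K1 membranes expressing human H3R ([3H]Nα-methylhistamine) or mouse H4R ([3H]histamine). Run in 50 mM Tris-HCl pH 7.4 for 30 min at 27 °C, then filtered onto 0.5% PEI-treated glass fiber and washed three times with ice-cold buffer. Bound radioactivity read by liquid scintillation counting.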
On the technique in general: In a radioligand displacement assay an active substance lowers the binding of a labelled ligand.

For data set [4], the target named is T2, Histamine H4 receptor (Homo sapiens, UniProt Q9H3N8). Kind of data set: Antagonist activity at recombinant human histamine H4 receptor expressed in CHO-K1 cells assessed as inhibition of R-alpha-methylhistamine induced stimulation of [35S]-GTPgammaS binding by scintillation proximity assay. The format is functional, cell membranes, Cell membrane. Put shortly:
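Functional [35S]GTPγS binding on recombinant human H4R. Antagonism was measured against the reference agonist R-α-methylhistamine, with JNJ10191584 as the reference antagonist. Run by a contract lab.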
A general note: GTPγS resists hydrolysis and so accumulates on activated G proteins.

Data set [5] deals with T2, Histamine H4 receptor. The data set is described as follows: Displacement of [3H]-histamine from recombinant human histamine H4 receptor expressed in CHO-K1 cell membranes measured after 30 mins by microbeta scintillation counting method. Further details: species or system Cell membrane.
Data set [6] is described as follows: Cmax in ICR mouse at 10 mg/kg, po measured upto 24 hrs by LC-MS/MS analysis. The format is ADME, organism-based. Further details: route oral, dose 10 mg/kg, time <=24. To be noted: in vivo. The procedure, abridged:
as §2

Data set [7] can be described thus: Cmax in ICR mouse at 2 mg/kg, po measured upto 24 hrs by LC-MS/MS analysis. It is filed as ADME, organism-based. The arrangement: route oral, dose 2 mg/kg, time <=24. To be noted: in vivo. The procedure, abridged: as §2
The target of the next data set is Histamine H3 receptor (Homo sapiens, UniProt Q9Y5N1). Kind of data set: Displacement of [3H]-N-alpha-methylhistamine from recombinant human histamine H3 receptor after 60 mins by radiometric scintillation counting analysis.
The nature of data set [8]: Protein binding in mouse plasma. The format is ADME, cell-free. To be noted: read-out: PPB (converted).
Data set [9] concerns Mus musculus. Kind of data set: Anti-pruritus activity in ICR mouse with histamine-induced itching assessed as reduction of scratching bouts at 50 mg/kg, po administered 30 mins prior to histamine challenge and measured upto 20 mins. It is filed as functional. Particulars: 50 min. The procedure, abridged: as §1
The nature of data set [10]: Tmax in ICR mouse at 2 mg/kg, po measured upto 24 hrs by LC-MS/MS analysis. It is filed as ADME, organism-based. To be noted: in vivo. Put shortly: as §2
Data set [11] addresses T1, Histamine H4 receptor. Kind of data set: Antagonist activity at recombinant mouse histamine H4 receptor expressed in CHO-K1 cells assessed as inhibition of R-alpha-methylhistamine induced stimulation of [35S]-GTPgammaS binding by scintillation proximity assay. It is filed as functional, cell membranes, Cell membrane. Put shortly:
(§3)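 GTPγ35S binding on recombinant mouse H4R, run by an outside contractor. R-α-methylhistamine served as reference agonist and thioperamide as reference antagonist.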

Data set [12] in a line: AUC (all) in ICR mouse at 10 mg/kg, po measured upto 24 hrs by LC-MS/MS analysis. It is filed as ADME, organism-based. Further details: route oral, dose 10 mg/kg, time <=24. Particulars: in vivo. The procedure, abridged: as §2
A short description of data set [13]: Ratio of anti-pruritus activity in ICR mouse with histamine-induced itching assessed as free plasma concentration causing 50% reduction of scratching bouts at 10 mg/kg, po administered 30 mins prior to histamine challenge and measured upto 20 mins to Ic50 for displacement of [3H]-histamine from recombinant mouse histamine H4 receptor expressed in CHO-K1 cell membranes. The procedure, abridged:
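Itch model: female ICR mice (n=8-10), back clipped 24 h earlier, dosed orally in 20% hydroxypropyl-β-cyclodextrin 30 min before intradermal histamine (300 nmol, saline). Scratching bouts were videorecorded for 20 min. Free plasma concentration taken at Tmax. Binding used CHO-K1 mouse H4R membranes with [3H]histamine in 50 mM Tris-HCl pH 7.4, 30 min at 27 °C, then filtration and scintillation counting.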

Data set [14] in a line: Protein binding in human plasma. The format is ADME, cell-free. To be noted: read-out: PPB (converted).
Data set [15] deals with Mus musculus. Kind of data set: Anti-pruritus activity in oxazolone-induced Balb/c mouse model of atopic dermatitis assessed as reduction of scratching bouts at 50 mg/kg, po BID administered 30 mins prior to oxazolone challenge for 3 weeks and measured on day 25. It is filed as functional, organism-based. Put shortly: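 Female BALB/c mice (n=8), abdomen shaved. Sensitized on day 0 with topical 1% oxazolone (50 µL) in acetone/corn oil 4:1. From day 7, right ear challenged with 0.2% oxazolone (25 µL) 3 times weekly; left ear got vehicle. Oral dosing twice daily, 30 min before challenge, for 3 weeks. Scratching counted for 1 h after challenge on day 25. Ear thickness measured; ear fixed in 4% paraformaldehyde, 3 µm paraffin sections stained with H&E for epidermal thickness. Mean ± S.E.M., t-test.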

The nature of data set [16]: Tmax in ICR mouse at 10 mg/kg, po measured upto 24 hrs by LC-MS/MS analysis. It is filed as ADME, organism-based. Particulars: in vivo. The procedure, abridged:
as §2

For data set [17], the system named is Mus musculus. Kind of data set: Antiinflammatory activity in oxazolone-induced Balb/c mouse model of atopic dermatitis assessed as reduction of hyperplasia at 50 mg/kg, po BID administered 30 mins prior to oxazolone challenge for 3 weeks by hematoxylin and eosin staining based histopathological analysis. The format is functional, organism-based.
For data set [18], the target named is T3, Histamine H4 receptor (Mus musculus) (UniProt Q91ZY2).
T3 sequence (whole entry): T1 sequence (Q91ZY2 whole entry)
The data set is described as follows: Agonist activity at recombinant mouse histamine H4 receptor expressed in CHO-K1 cells assessed as stimulation of [35S]-GTPgammaS binding by scintillation proximity assay. The format is functional, cell membranes. Particulars: Cell membrane. Put shortly:
as §3

Data set [19] has as its system Mus musculus. The data set is described as follows: Anti-pruritus activity in ICR mouse with histamine-induced itching assessed as reduction of scratching bouts administered orally 30 mins prior to histamine challenge and measured upto 20 mins. It is filed as functional, organism-based. Particulars: dose 2-50 mg/kg, time 50.0 min.
The target of data set [20] is Histamine H2 receptor (Homo sapiens) (UniProt P25021). Kind of data set: Displacement of [125I]-aminopotentidine from recombinant human histamine H2 receptor after 120 mins by radiometric scintillation counting analysis.
Data set [21] in a line: AUC (all) in ICR mouse at 50 mg/kg, po measured upto 24 hrs by LC-MS/MS analysis. The format is ADME, organism-based. The arrangement: route oral, dose 50 mg/kg, time <=24. Particulars: in vivo. The procedure, abridged: as §2

Each structure is given as a SMILES string. Activity calls are given as the source filed them. The rule behind the calls is not given here. Bounds are passed on as bounds.

T2 sequence (Q9H3N8 whole entry): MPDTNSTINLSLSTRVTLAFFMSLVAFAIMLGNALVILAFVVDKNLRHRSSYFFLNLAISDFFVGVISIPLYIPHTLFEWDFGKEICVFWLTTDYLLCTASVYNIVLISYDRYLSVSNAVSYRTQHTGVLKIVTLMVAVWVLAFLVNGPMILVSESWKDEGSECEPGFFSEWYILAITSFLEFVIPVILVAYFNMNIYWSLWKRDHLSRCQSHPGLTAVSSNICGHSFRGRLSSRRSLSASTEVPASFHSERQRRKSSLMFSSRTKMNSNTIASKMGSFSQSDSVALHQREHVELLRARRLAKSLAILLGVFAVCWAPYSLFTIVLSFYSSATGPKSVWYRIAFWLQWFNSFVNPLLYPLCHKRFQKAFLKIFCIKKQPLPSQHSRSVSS
Sequence of Histamine H3 receptor (Q9Y5N1 whole entry): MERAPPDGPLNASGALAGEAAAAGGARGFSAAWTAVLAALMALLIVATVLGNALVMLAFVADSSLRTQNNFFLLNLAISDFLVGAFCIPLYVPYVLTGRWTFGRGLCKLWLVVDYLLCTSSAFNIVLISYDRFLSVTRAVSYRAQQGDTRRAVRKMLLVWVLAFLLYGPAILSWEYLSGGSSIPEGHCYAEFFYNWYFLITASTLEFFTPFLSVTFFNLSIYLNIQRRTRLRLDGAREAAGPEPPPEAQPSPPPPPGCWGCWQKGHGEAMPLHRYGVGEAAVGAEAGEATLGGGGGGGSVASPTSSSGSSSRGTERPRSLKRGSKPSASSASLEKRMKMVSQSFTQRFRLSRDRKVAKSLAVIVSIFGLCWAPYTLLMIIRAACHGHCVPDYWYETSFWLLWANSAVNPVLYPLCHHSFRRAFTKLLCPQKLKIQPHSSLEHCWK
Sequence of Histamine H2 receptor (Homo sapiens) (P25021 whole entry): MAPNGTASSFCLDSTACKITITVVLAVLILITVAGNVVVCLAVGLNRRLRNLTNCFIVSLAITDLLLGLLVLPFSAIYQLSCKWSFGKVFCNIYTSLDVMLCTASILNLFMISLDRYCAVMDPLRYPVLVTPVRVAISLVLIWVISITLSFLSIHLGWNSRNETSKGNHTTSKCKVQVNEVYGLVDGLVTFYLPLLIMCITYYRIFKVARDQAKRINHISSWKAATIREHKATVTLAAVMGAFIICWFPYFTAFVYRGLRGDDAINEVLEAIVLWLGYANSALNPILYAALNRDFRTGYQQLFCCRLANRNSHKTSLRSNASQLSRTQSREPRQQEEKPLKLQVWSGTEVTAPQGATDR

Consider `CNC1CN(c2nc3ncc(Br)cc3n3nnnc23)C1`, for which the values for the Activity result in the data set with Mus musculus [1] and in the data set with Mus musculus [19] were “<=50%” and “Dose-dependent effect”, respectively. Also, the AUC at 24 h worked out at 251 ng·h/mL in data set [2], 5400 ng·h/mL in data set [12] and 62600 ng·h/mL in data set [21]. Besides, the half-maximal inhibitory concentration (IC50) on Histamine H4 receptor [3] is 0.29 µM; at Histamine H4 receptor [4] it was 0.028 µM; on Histamine H4 receptor [5] it was 0.027 µM; at Histamine H4 receptor [11], 0.69 µM. Moreover, the Cmax in data set [6] was determined as 1820 ng/mL; in data set [7], 180 ng/mL. For the same molecule, the outcome (on Histamine H3 receptor; in [18]; in [20]) was inactive. The fraction unbound is 0.348 in data set [8] and 0.265 in data set [14]. The inhibition in vivo at 50 mg/kg in the data set on Mus musculus [9] was 100%. In addition, the time of peak concentration (Tmax) in data set [10] and in [16] was 30 min throughout. Further, the Ratio in data set [13] came out at 3. Further, the outcome in the data set with Mus musculus [15] and in the data set with Mus musculus [17] was Active.
